Source: PubChem
Calb biofilm kill – mixtures killing C. albicans biofilm; 0.02% of 120,000 active; C. albicans biofilm persisters + clotrimazole, fluorescence viability; primary screen in compound mixtures of four per well; inhibition, % at 7.6 µM; AID 1242;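 active = inhibition above 30.3% in the primary screen of four-compound pools, then above 30% when the compound was retested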;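 also: compounds exposed to preformed 24 h biofilms for 48 h; 0% = untreated biofilm control and 100% = clotrimazole plus chlorhexidine kill blank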
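Test system: C. albicans biofilms. Buffer or medium: RPMI/MOPS medium, pH 7.0. Timing: 48 h compound exposure at 37 °C. Technique: Alamar Blue fluorescence. Evaluation: percent inhibition of biofilm viability.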
Mcl1-Noxa inh – disrupts binding of human Mcl-1 to Noxa peptide; inhibition, % at 21.7 µM; TR-FRET Mcl-1/Noxa peptide binding, 2 h; 1.5% of 220,000 active;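 active = compounds that cut the protein-peptide binding signal by more than 50% relative to plate controls in a single-dose test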;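 also: His-tagged Mcl-1 with rhodamine Noxa BH3 peptide and terbium anti-His antibody; 0% = Mcl-1 plus Noxa peptide wells and 100% = peptide-only wells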
Target sequence (Q07820 whole entry, looked up): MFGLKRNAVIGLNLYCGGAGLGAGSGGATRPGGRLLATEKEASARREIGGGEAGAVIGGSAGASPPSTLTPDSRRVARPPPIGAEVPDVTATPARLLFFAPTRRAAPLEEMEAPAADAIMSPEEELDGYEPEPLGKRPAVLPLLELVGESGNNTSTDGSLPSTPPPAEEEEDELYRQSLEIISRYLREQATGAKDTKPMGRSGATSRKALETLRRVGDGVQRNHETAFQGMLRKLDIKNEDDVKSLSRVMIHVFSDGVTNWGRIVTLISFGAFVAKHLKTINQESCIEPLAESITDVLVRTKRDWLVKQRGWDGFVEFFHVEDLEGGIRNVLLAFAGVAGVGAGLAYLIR
Arbovirus anti – antivirals against arbovirus infection. arbovirus infection cell-based antiviral screen. inhibition, % at 10 µM. 0.37% of 200,000 active. AID 1251; in the data active = inhibition above about 30%
Mcl1 Bid PPI – Mcl-1/Bid interaction inhibition. TR-FRET Mcl-1/Bid-Dy647 peptide binding, 1536-well. inhibition, % at 21.7 µM. 0.97% of 220,000 active;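 active = compounds that cut the binding signal by more than half at the single screening dose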;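 also: His-tagged Mcl-1 with europium anti-His antibody binding Bid BH3 peptide; 0% = Mcl-1 plus peptide wells and 100% = peptide-only wells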
Bim-Mcl-1 – human Bim-Mcl-1 interaction inhibition; Bead-based flow cytometry, Bim peptide-Mcl-1 binding; AID 1009; 0.1% of 190,000 active; inhibition, % at 10 µM; Q07820; in the data active = inhibition above about 40%;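 also: 0% = no compound tracer wells and 100% = peptide blocker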
Calpain2 inh – inhibitors of pig calpain II. purified calpain II, fluorogenic peptide substrate, 30 min. inhibition, % at 16 µM. 0.37% of 220,000 active. AID 1236;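 active = inhibition above about 50%, limit read from the data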
Starred values were filed as active, the others as inactive; · = not tested or not shown. Compounds with a hit are over-represented: about 2.8% of the library has one in this group of screens.

SMILES	Calb biofilm kill	Mcl1-Noxa inh	Arbovirus anti	Mcl1 Bid PPI	Bim-Mcl-1	Calpain2 inh
O=C(CSc1nnc(-c2cccnc2)n1C1CCCCC1)NC1CCCC1	·	56.4*	7.5	-26.1	-3.0	6.5
O=C(COc1ccc(Cl)cc1Cl)Nc1c(-c2cccs2)nc2ccccn12	15.0	51.8*	-4.3	23.7	27.0	-72.4
Cc1nc(S/C(=C\c2ccc(-c3ccc(C(=O)O)c(Cl)c3)o2)C(=O)O)n[nH]1	16.1	92.5*	·	54.5*	·	1.5
CCNC(=S)N=Nc1c(O)[nH]c2ccc([N+](=O)[O-])cc12	13.7	16.1	-1.8	-32.8	13.0	28.9
CC1=C(C(=O)OCc2ccccc2)C(c2cccs2)N2C(=O)CCSC2=N1 (stereo not drawn)	0.7	7.5	-0.5	-11.1	0.0	60.6*
O=C(c1ccccc1)c1ccc2nc(-c3ccco3)c(-c3ccco3)nc2c1	17.4	99.1*	-14.2	17.3	18.0	-73.1
CC1CCCCC12NC(=O)N(CC(=O)Nc1sc3c(c1C(N)=O)CCC3)C2=O (stereo not drawn)	·	82.3*	19.1	-60.8	-1.0	-31.1
COc1cc(C(=O)OCCCN=C2NS(=O)(=O)c3ccccc32)cc(OC)c1OC	12.1	8.6	3.4	0.2	-5.0	-42.1
CN(C)C(CNC(=S)Nc1cccc(Cl)c1)c1ccccc1 (stereo not drawn)	5.3	9.9	-9.8	-34.4	0.0	16.4
c1ccc(Oc2cccc(OCCn3cncn3)c2)cc1	·	31.5	1.5	59.4*	-1.0	4.1
Cc1cccc(NC(=S)c2nc3ccccc3s2)c1	·	-41.1	3.1	103.2*	-1.0	4.5
COc1cccc(C(=O)NNC(=O)Cc2cccs2)c1	16.8	7.6	-0.1	-2.8	-4.0	7.8
COc1ccc(N2C(=O)CC(S/C(N)=N/N=C/c3ccnc4ccccc34)C2=O)cc1 (stereo not drawn)	18.0	35.4	-10.2	81.0*	-3.0	-103.5
CN1CCN(C(c2ccccn2)c2cc(Cl)c3cccnc3c2O)CC1 (stereo not drawn)	17.3	46.1	-15.3	37.1	0.0	2.6
COc1cc(O)oc1C=Nc1ccc(C(=O)O)cc1	10.2	-2.7	8.0	-29.5	1.0	-9.3
O=C1OCc2cc(NC(=O)C3CCCCC3)ccc21	·	-8.8	0.2	-14.1	0.0	51.9*
Cc1ccc(NCC(=O)N=Nc2c(O)[nH]c3ccc([N+](=O)[O-])cc23)cc1	5.2	32.7	·	-23.6	·	7.2
O=c1c(CN2CCN(Cc3ccccc3)CC2)coc2ccc(Cl)cc12	·	15.4	-1.6	93.0*	-2.0	25.1
CCOC(=O)c1cnc(SCc2nc(N)nc(Nc3ccc(C)cc3)n2)nc1N	·	14.8	44.4*	-45.3	-3.0	-26.5
CCOC(=O)/C(=N\Nc1ccccc1Cl)N(C)C1CCCCC1	11.2	11.6	-18.6	-46.2	-2.0	-18.3
Cc1cccc(-n2ccnc2SCC(=O)N2CCCc3ccccc32)c1C	9.0	2.1	13.3	-44.9	-4.0	31.4
N/C(CS(=O)(=O)c1ccc(F)cc1)=N\O	19.0	-5.7	·	77.9*	·	-26.2
COc1ccc(-c2nnn(CC(=O)NCCc3ccc(OC)c(OC)c3)n2)cc1	16.2	2.4	-0.6	-1.9	1.0	-25.0
FC(F)(F)c1cccc(NCc2n[nH]c(=S)n2C2CCCCC2)c1	12.1	6.1	-6.8	-31.1	-2.0	56.1*
C=CCSc1nnc(NC(=O)CSc2nc3ccccc3o2)s1	·	30.6	36.4*	-10.4	-1.0	-5.3
C=CCN=c1scc(-c2ccccc2)n1/N=C/c1ccccn1	10.3	20.7	31.7*	-9.2	-6.0	28.1
CCN(CC)c1ccc(NC(=O)c2cncc(Br)c2)cc1	·	57.6*	0.1	-5.2	-4.0	2.3
COc1cccc(CNC(=O)C2CCN(S(=O)(=O)N3CCCCC3)CC2)c1	·	9.8	5.6	91.8*	3.0	-8.8
Cc1cc(-c2csc(NC(=O)c3ccc(=O)n(C)n3)n2)c(C)n1CC1CCCO1 (stereo not drawn)	·	53.9*	-7.8	-20.1	0.0	-47.0
O/N=C(\c1ccc(Cl)cc1)c1cc2ccccc2o1	·	17.1	-34.2	28.3	-1.0	64.6*
